Screening results from PubChem.
bCat nuc transl: modulators of beta-catenin nuclear translocation, primary screen, imaging, HeLa cells, immunofluorescence, high-content; nuclear translocation activity, % at 5 µM; AID 1665, 2009; actives 0.3% (n = 190,000);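 active = nuclear translocation activity above 50% at 5 µM, with a well cell count of 50 or more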;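 also: per-cell ratio of nuclear to cytoplasmic median beta-catenin stain intensity; plate controls were DMSO negative control for no effect and GSK-3 inhibitor IX positive control for full effect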
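Test system: human HeLa cells, native beta-catenin. Compound dosing: 5 µM primary single dose, 0.1% DMSO, 0.02–20 µM confirmation series. Incubation: compound exposure 24 h at 37°C. Detection: beta-catenin immunostaining with DAPI counterstain, 20x imaging, 6 fields/well. Read-out basis: Nuclear/cytoplasmic beta-catenin signal ratio, % activation.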
PGE2 EP2 inh: human EP2 receptor antagonists, primary screen, TR-FRET cAMP, C6 glioma cells. Prostaglandin E2 receptor EP2 subtype (Homo sapiens), P43116. C6 glioma cells expressing human EP2; cells stimulated with saturating PGE2. inhibition, % at 25 µM. actives 0.52% (n = 260,000);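 active = percent inhibition above 40 after rounding to a whole number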;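 also: rat C6 glioma host cells with rolipram phosphodiesterase inhibitor present; the protocol text gives 20 µM as final concentration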
Target sequence (P43116 whole entry, looked up): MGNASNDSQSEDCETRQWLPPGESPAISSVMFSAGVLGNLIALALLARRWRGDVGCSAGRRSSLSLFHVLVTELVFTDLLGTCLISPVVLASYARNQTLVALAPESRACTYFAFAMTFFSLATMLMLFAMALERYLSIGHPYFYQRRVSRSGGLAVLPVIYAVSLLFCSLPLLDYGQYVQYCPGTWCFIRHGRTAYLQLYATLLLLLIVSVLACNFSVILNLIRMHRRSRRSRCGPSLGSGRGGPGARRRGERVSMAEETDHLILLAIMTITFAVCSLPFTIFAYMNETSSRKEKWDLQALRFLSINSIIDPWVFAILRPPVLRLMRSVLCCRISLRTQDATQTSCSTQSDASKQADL
Tb hexokinase: Trypanosoma brucei hexokinase 1 inhibitors, primary screen, biochemical, G6PDH-coupled NADH absorbance, MLSCN library; inhibition, % at 10 µM; hexokinase 1 [Trypanosoma brucei]; recombinant TbHK1, G6PDH-coupled NADH A340; actives 0.11% (n = 220,000); AID 1430, 2008;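 active = inhibition of 50% or more in the single-dose primary screen; inactive = inhibition below 50%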
EP2 modulator: EP2 receptor modulators, cAMP readout, primary screen, cell-based, HTRF cAMP, PGE2 stimulation; EP2-expressing cells, cAMP HTRF FRET, PGE2 co-stimulation; induction, % at 25 µM; actives 0.83% (n = 260,000);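 active = compounds whose cAMP rise, as percent of the full-agonist control response, exceeds 60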;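 also: rat C6 glioma line stably carrying human EP2 under a CMV promoter; the protocol text gives 20 µM as final concentration; 100% = response of wells given 1 µM PGE2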
MT stabilize HCS: microtubule stabilizers in HeLa cells, primary screen, imaging, high-content imaging; actives 0.83% (n = 200,000); HeLa tubulin immunostaining HCS, 24 h; share of cells brighter than vehicle mean+2SD; % tubulin-high responders, % at 10 µM;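 active = plate Z-score above 3 for both tubulin-high and condensed-nucleus cell shares, with cell loss under 80%, at 10 µM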;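 also: anti alpha tubulin signal scored within the nucleus-defined area of each cell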
Efa HMGR inh: inhibitors of E. faecalis class II HMGR, primary screen, biochemical, Enterococcus faecalis | purified E. faecalis HMGR, NADPH absorbance 340 nm kinetic | inhibition, % at 10 µM | actives 0.41% (n = 190,000);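 active = inhibition above a set limit, the median over all tested compounds plus 3 SD, cut at about 9.5% in these data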;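 also: enzyme runs in reverse so mevalonate oxidation gives rising NADPH absorbance; 0% = complete reaction with DMSO and 100% = background rate lacking mevalonate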
EP2 confirm: cAMP induction in EP2, EP4, beta2-AR and parental cells, confirmation, counter-screen for EP2 modulator project, cell-based, five parallel assays, C6 glioma, HEK293. shares compounds with EP2 modulator. cAMP HTRF induction; plus low (about EC15) PGE2 agonist. calls only at 20 µM (by protocol). actives 47% (n = 1,300);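 active = cAMP induction above 50% in the main assay while under 30% in all four parallel counter assays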;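 also: rat C6 glioma cells stably expressing human EP2 receptor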
G6PDH counter: Leuconostoc G6PDH inhibition, confirmation, counter-screen for TbHK1 inhibitor project, biochemical, DPI cherry-picked compounds, single concentration. shares compounds with Tb hexokinase. purified G6PDH, NADH absorbance, 1 h. inhibition, % at 10 µM. actives 7% (n = 210). AID 2516, 2010;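 active = at least 50% inhibition in the glucose-6-phosphate dehydrogenase coupled counterscreen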
TbHK1 rescreen: TbHK1 inhibitor retest, confirmation, biochemical, DPI cherry-picked primary actives; AID 2560, 2010; actives 10% (n = 210); inhibition, % at 10 µM; shares compounds with Tb hexokinase; recombinant TbHK1, G6PDH-coupled NADH A340 absorbance;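 active = inhibition of at least 50% in both of the two screening runs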;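 also: 0% and 100% set by the maximum and minimum signal control wells on each plate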
* marks the source's active call; other numbers are inactive results; i = inactive; u = inconclusive; x = no result shown; + = active, no number; ! = not confirmed by another sample. This is a sample that favours compounds with a hit; in the whole collection about 2.4% have one here.

SMILES	bCat nuc transl	PGE2 EP2 inh	Tb hexokinase	EP2 modulator	MT stabilize HCS	Efa HMGR inh	G6PDH counter	TbHK1 rescreen	others
CNc1nc(-c2ccccc2)[n+](-c2ccc(C)cc2)s1	0	24	61*	4	7	-1	17	85*
N#Cc1sc2nc(C3CC3)cc(-c3ccccc3)c2c1N	2	10	-1	83*	2	3	x	x	EP2 confirm=+
COc1ccccc1C1CCN(C(=O)c2cccs2)CC1	0	6	50*	12	x	x	-3	-1
C=C1C(=O)OC2CC3(C)CCCC(C)C3=CC12 (stereo not given)	x	18	x	-27	x	x	x	x
CC12CCC(C(=O)NC(c3ccccc3)c3ccccc3)(OC1=O)C2(C)C (stereo not given)	x	7	61*	17	1	-12	-7	4
Cc1ccc(C(=O)Nc2ccc(N3CCN(C)CC3)cc2)c(C)c1	x	5	x	-18	x	x	x	x
Cc1cc([N+](=O)[O-])c(C)c(Br)c1C	x	15	x	52	x	x	x	x	EP2 confirm=i
Cc1cc(NC(=O)COC(=O)CCCOc2ccc(Cl)cc2C)no1	-2	13	55*	-5	6	-6	0	-4
Cc1ccc(CNC(=O)CCS(=O)(=O)c2ccc(Br)cc2)cc1	x	7	68*	-7	4	-9	-3	79*
Cc1cc(SCC(=O)NCCC2=CCCCC2)nc2ccccc12	-2	5	3	70*	3	-4	x	x	EP2 confirm=i
Cc1oc(-c2ccccc2F)nc1CSCC(=O)NCc1ccc2c(c1)OCO2	-1	4	61*	-5	4	-7	-21	0
COC(=O)c1ccccc1NC(=O)C(C)Oc1ccccc1 (stereo not given)	1	12	0	53	2	-5	x	x	EP2 confirm=i
O=[N+]([O-])c1cc(/C=N\Nc2nccs2)ccc1O	5	x	50*	-12	1	6	-65	56*
O=C(NC1CCCCC1)C1CCN(S(=O)(=O)N2CCOCC2)CC1	0	0	58*	33	6	-3	-13	2
COC(=O)c1ccc(NC(=O)CSc2nnc3c(n2)[nH]c2ccccc23)cc1	x	5	x	-37	x	x	x	x
Cc1nn(-c2ccc(Cl)cc2)c(=O)c2ccccc12	-1	10	-4	24	2	-2	x	x
CC(C)C1C(C#N)=C(N)Oc2n[nH]c(-c3cccs3)c21 (stereo not given)	-6	15	6	-38	5	-1	x	x
N#Cc1cc(Sc2ccccn2)c(Sc2ccccn2)cc1C#N	0	3	58*	27	5	1	-12	-9
Cn1nc(-c2ccccn2)nc2c(=O)n(C)c(=O)nc1-2	x	12	70*	-10	x	x	u	41
Cc1cc2ccc(C)c(C)c2nc1SCC(N)=O	x	11	x	48	x	x	x	x
O=C(O)CSc1cc(NS(=O)(=O)c2cccc([N+](=O)[O-])c2)c2ccccc2c1O	-2	13	63*	-36	x	x	74*	62*
CCNC(=O)c1cc(-c2ccc(OC)c(OC)c2)nc2ccccc12	x	17	x	-75	x	x	x	x
CCCCC(CC)CN1CN(CC(CC)CCCC)CC(C)(N)C1 (stereo not given)	x	10	x	50	x	x	x	x	EP2 confirm=i
COc1ccc(CCNC(=O)c2nnn(CC(=O)Nc3ccccc3C)c2N)cc1OC	x	9	55*	-2	5	-3	-6	-7
C=C(C)Cn1c(N2CCc3ccccc3C2)nc2c1c(=O)[nH]c(=O)n2C	x	11	x	4	x	x	x	x
SMILES	bCat nuc transl	PGE2 EP2 inh	Tb hexokinase	EP2 modulator	MT stabilize HCS	Efa HMGR inh	G6PDH counter	TbHK1 rescreen	others
CC(=O)/C=C(/C)NC(Cc1c[nH]c2ccccc12)C(=O)O (stereo not given)	-5	10	51*!	-11	5	-2	-17	-3
Clc1ccc(-c2nnc3sc(-c4ccc(Br)o4)nn23)c(Cl)c1	3	x	-2	8	2	3	x	x
Cc1noc(C)c1CSc1ncnc2sc3c(c12)CCCCC3	-3	9	-1	56	4	-1	x	x	EP2 confirm=+
CC1(C)C=Cc2c(c3c(c4c(=O)c(-c5ccc(O)cc5)coc24)OC(C)(C)CC3)O1	-1	13	-5	60	2	0	x	x	EP2 confirm=i
C=CCNC(=O)CC(C)C(CCCCC)C(=O)O (stereo not given)	-3	10	50*	-8	5	-2	-9	3
Cc1ccc(-c2nc(N)s[n+]2-c2ccccc2)cc1	-2	7	98*	-44	3	-6	14	95*
Cc1nn(CC(=O)N2CCN(Cc3ccccc3)CC2)c(=O)c2cc3sccc3n12	x	x	x	8	x	x	x	x
CCc1ccc2[nH]c(=O)c(CN(Cc3cccnc3)C(=O)Nc3ccc(C)cc3)cc2c1	x	18	x	-11	x	x	x	x
CCc1nn(CC(=O)NC2CCCCC2C)c(=O)c2cc3ccsc3n12 (stereo not given)	x	x	x	-10	x	x	x	x
CC(C)CNC(=O)NC1C(NC(=O)NCC(C)C)N(C)C(=O)N1C (stereo not given)	-8	15	57*	2	4	-3	-9	-2
CCc1ccc2[nH]c3nc(SCC(=O)OC)nnc3c2c1	x	4	x	-26	x	x	x	x
Clc1cc2c(nn1)Nc1ccccc1S2	1	19	-12	-16	x	x	x	x
O=C1CN(C(=O)COC(=O)CCC(=O)c2ccc3c(c2)OCCO3)c2ccccc2N1	-3	10	50*	7	5	-2	-6	-5
O=C(CCC(=O)Nc1ccc(F)cc1)N/N=C/c1c[nH]c2ccccc12	-1	7	-15	-83	2	-7	x	x
